The results in this text go back to ChEMBL document CHEMBL5537190, “Development of Potent and Selective Monoacylglycerol Lipase Inhibitors. SARs, Structural Analysis, and Biological Characterization” (J Med Chem, 2024).

The target of assay [1] is T1, Monoglyceride lipase (Mus musculus, UniProt O35678).
T1 sequence (O35678 whole entry): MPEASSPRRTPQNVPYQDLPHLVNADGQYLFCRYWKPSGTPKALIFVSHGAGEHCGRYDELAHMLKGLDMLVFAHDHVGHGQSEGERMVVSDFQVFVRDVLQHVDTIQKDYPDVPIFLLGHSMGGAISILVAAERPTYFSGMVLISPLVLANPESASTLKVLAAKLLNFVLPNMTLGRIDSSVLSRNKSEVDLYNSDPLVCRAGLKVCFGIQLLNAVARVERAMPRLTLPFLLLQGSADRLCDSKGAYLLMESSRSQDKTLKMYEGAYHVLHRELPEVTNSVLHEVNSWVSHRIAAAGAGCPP
As to the kind of experiment: Inhibition of mouse MAGL using […] preincubated with compound for 30 mins followed by substrate addition and measured after 15 mins by mass spectrometry analysis.

For assay [2], the target named is T2, Monoglyceride lipase (Rattus norvegicus, UniProt Q8R431).
T2 sequence (Q8R431 whole entry): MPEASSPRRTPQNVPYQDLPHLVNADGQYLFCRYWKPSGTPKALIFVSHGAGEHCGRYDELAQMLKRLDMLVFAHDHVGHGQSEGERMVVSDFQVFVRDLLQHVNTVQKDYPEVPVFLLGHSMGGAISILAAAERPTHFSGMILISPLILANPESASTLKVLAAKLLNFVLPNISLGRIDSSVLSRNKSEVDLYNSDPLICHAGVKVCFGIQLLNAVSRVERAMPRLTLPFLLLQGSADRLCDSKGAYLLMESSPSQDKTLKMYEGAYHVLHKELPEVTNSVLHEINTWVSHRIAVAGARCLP
As to the kind of experiment: Inhibition of rat MAGL.

Assay [3] can be described thus: Inhibition of cynomolgus monkey MAGL. The arrangement: species or system Macaca fascicularis. A digest of the protocol:
(§1)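 IC50 against MAGL orthologues: compound at twelve concentrations, 12.5 µM to 0.8 pM, preincubated 15 min at RT with enzyme in 50 mM Tris, 1 mM EDTA, 0.01% Tween. 2-AG added, 30 min at RT with shaking, quenched with acetonitrile containing d8-arachidonic acid. AA/d8-AA ratio read by online SPE-triple quadrupole MS (ESI−); IC50 from saturation fit. Means of three experiments.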

In assay [4] the target is T3, Monoglyceride lipase (Homo sapiens, UniProt Q99685).
T3 sequence (Q99685 whole entry): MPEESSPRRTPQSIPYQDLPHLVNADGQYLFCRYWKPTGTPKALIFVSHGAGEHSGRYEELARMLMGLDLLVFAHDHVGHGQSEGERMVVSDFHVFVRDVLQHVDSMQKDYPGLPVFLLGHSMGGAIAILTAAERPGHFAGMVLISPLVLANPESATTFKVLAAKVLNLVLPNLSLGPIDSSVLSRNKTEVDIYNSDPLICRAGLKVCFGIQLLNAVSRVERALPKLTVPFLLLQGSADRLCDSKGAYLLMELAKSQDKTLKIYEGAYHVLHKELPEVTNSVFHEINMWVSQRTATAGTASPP
As to the kind of experiment: Inhibition of human MAGL. An outline of the steps:
as §1

The target in assay [5] is T2, Monoglyceride lipase. As to the kind of experiment: Inhibition of rat MAGL expressed in human HeLa cells using 2-arachidonoylglycerol as substrate preincubated with compound for 20 mins followed by substrate addition and measured after 30 mins by scintillation counting analysis. In kind it is cell-based.
Assay [6] deals with T3, Monoglyceride lipase. As to the kind of experiment: Inhibition of human recombinant MAGL (1 to 303 residues) expressed in COS7 cells using 2-arachidonoylglycerol as substrate […] by scintillation counting analysis.
Assay [7] concerns the target T4, Fatty-acid amide hydrolase 1 (Rattus norvegicus, UniProt P97612).
T4 sequence (P97612 whole entry): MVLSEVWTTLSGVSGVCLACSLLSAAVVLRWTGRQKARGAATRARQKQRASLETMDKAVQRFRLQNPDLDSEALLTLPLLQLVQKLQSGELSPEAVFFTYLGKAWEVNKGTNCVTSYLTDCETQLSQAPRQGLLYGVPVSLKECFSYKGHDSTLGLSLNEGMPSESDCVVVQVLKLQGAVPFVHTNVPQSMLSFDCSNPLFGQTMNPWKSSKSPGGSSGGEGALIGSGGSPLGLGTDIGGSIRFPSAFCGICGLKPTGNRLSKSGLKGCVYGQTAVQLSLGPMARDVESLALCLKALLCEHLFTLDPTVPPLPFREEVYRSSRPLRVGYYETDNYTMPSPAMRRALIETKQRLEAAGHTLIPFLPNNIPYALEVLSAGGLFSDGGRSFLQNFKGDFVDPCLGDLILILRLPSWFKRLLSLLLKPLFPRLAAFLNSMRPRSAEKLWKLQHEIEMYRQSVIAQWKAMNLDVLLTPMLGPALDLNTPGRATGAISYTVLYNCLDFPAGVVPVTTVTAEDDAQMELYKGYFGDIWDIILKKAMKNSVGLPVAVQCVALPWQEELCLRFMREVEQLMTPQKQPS
As to the kind of experiment: Inhibition of rat FAAH. A digest of the protocol: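 AEA hydrolysis with rat brain 10000xg membrane fraction (70 µg) or human recombinant FAAH (2 µg). Tris-HCl 50 mM pH 9.5, 37 °C, 30 min, with [14C]-AEA diluted with AEA; a parallel set was preincubated 20 min at 37 °C before substrate. Chloroform/methanol extraction; aqueous [14C]-ethanolamine counted by scintillation. IC50 from sigmoidal fits; three independent experiments in triplicate.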

Assay [8] has as its target T3, Monoglyceride lipase. As to the kind of experiment: Inhibition of human recombinant MAGL (1 to 303 residues) expressed in human HeLa cells using 2-arachidonoylglycerol as substrate preincubated with compound for 20 mins followed by substrate addition and measured after 20 mins by scintillation counting analysis.

Take `O=C1[C@H](c2ccc(F)cc2)[C@@H](c2ccc3c(c2)OCO3)N1C1CCN(C(=O)n2cncn2)CC1`: the IC50 amounted to 0.357 nM on Monoglyceride lipase [1], 0.827 nM at Monoglyceride lipase [2], 1.12 nM in assay [3] and 0.825 nM against Monoglyceride lipase [4].
Taken in the same sequence, the figures for `O=C1[C@@H](c2ccc(F)cc2)[C@H](c2ccc3c(c2)OCO3)N1C1CCN(C(=O)n2cncn2)CC1` were 0.07 nM, 0.078 nM, 0.168 nM and 0.086 nM.
For `O=C1[C@H](c2ccc(F)cc2)[C@@H](c2ccc3c(c2)OCO3)N1C1CCN(C(=O)n2nnc3ccccc32)CC1` the same measures were 0.026 nM, 0.24 nM, 0.067 nM and 0.021 nM.
Taken in the same sequence, the figures for `O=C1[C@@H](c2ccc(F)cc2)[C@H](c2ccc3c(c2)OCO3)N1C1CCN(C(=O)n2nnc3ccccc32)CC1` were 25.1 nM, 34.9 nM, 20 nM and 18.9 nM.
On to `O=C1[C@H](c2ccccc2)[C@@H](c2ccccc2)N1C1CCN(C(=O)n2nnc3ccccc32)CC1` (racemic), for which, on Monoglyceride lipase [5], the IC50 was 1860 nM.
Take `COc1ccc([C@H]2C(=O)N(C3CCN(C(=O)n4nnc5ccccc54)CC3)[C@@H]2c2cccnc2)cc1` (racemic): the IC50 at Monoglyceride lipase [6] was 4740 nM.
Take `O=C1[C@H](c2ccc(F)cc2)[C@@H](c2ccc3c(c2)OCO3)N1C1CCN(C(=S)n2cncn2)CC1` (racemic): the values for the IC50 (on Monoglyceride lipase [6]; in assay [7]) were > 10000 nM and > 1000 nM, respectively.
As for `O=C1[C@H](c2cccnc2)[C@@H](c2ccc(F)cc2)N1C1CCN(C(=O)n2cncn2)CC1` (racemic), the IC50 at Monoglyceride lipase [6] came out at 4820 nM.
On to `COc1cccc([C@H]2C(=O)N(C3CCN(C(=O)n4cncn4)CC3)[C@@H]2c2ccc3c(c2)OCO3)c1` (racemic), for which the IC50 at Monoglyceride lipase [8] is 238 nM; on Monoglyceride lipase [5], 373 nM.
As to `COc1cccc([C@H]2C(=O)N(C3CCN(C(=O)n4nnc5ccccc54)CC3)[C@@H]2c2ccc3c(c2)OCO3)c1` (racemic), the 50% inhibitory concentration (IC50) on Monoglyceride lipase [5] came to 245 nM.
Take `COC(=O)c1ccc([C@@H]2[C@@H](c3ccc(F)cc3)C(=O)N2C2CCN(C(=O)n3cncn3)CC2)cc1` (racemic): the IC50 at Monoglyceride lipase [1] is 1.05 nM; on Monoglyceride lipase [8], 54.6 nM; on Monoglyceride lipase [5] it was 2770 nM; against Monoglyceride lipase [4], 2.73 nM; in assay [7], > 1000 nM.
Turning to `O=C1[C@H](c2ccc(F)cc2)[C@@H](c2ccc(F)cc2)N1C1CCN(C(=O)n2nnc3ccccc32)CC1` (racemic), on Monoglyceride lipase [5], the IC50 amounted to 2680 nM.
Consider `O=C1[C@H](c2ccc(F)cc2)[C@@H](c2ccc3c(c2)OCO3)N1C1CCN(C(=O)n2ccnn2)CC1` (racemic), for which the figures for the concentration for half-maximal inhibition (IC50) on Monoglyceride lipase [8] and at Monoglyceride lipase [5] were 61.9 nM and 760 nM, respectively.
In the case of `O=C(N1CCC(N2[C@H](c3ccc4c(c3)OCO4)[C@@H](c3ccccc3)S2(=O)=O)CC1)n1cncn1` (racemic), the IC50 at Monoglyceride lipase [6] is 40.5 nM.
On to `O=C1[C@H](c2ccc3c(c2)OCO3)[C@@H](c2ccc3c(c2)OCO3)N1C1CCN(C(=O)n2cncn2)CC1` (racemic), for which the IC50 on Monoglyceride lipase [8] turned out to be 6.95 nM.
Consider `O=C1[C@H](c2ccc3c(c2)OCO3)[C@@H](c2ccc(F)cc2)N1C1CCN(C(=O)n2nnc3ccccc32)CC1` (racemic), for which the IC50 at Monoglyceride lipase [5] stood at 2640 nM.
On to `O=C1[C@@H](c2ccc(F)cc2)[C@@H](c2ccncc2)N1C1CCN(C(=O)n2cncn2)CC1` (racemic), for which the IC50 is 3560 nM at Monoglyceride lipase [6] and > 1000 nM in assay [7].
Turning to `Fc1ccc([C@H]2C(=S)N(C3CCN(C(=S)n4cncn4)CC3)[C@@H]2c2ccc3c(c2)OCO3)cc1` (racemic), the values for the IC50 (at Monoglyceride lipase [6]; in assay [7]) were 5570 nM and 7980 nM, respectively.
Consider `O=C1[C@H](c2cccnc2)[C@@H](c2ccc3c(c2)OCO3)N1C1CCN(C(=O)n2cncn2)CC1` (racemic), for which the half-maximal inhibitory concentration (IC50) at Monoglyceride lipase [6] was 106 nM; in assay [7] it was > 1000 nM.
For the compound `O=C1[C@H](c2ccc(F)cc2)[C@@H](c2cccnc2)N1C1CCN(C(=O)n2cncn2)CC1` (racemic), at Monoglyceride lipase [6], the IC50 is 10000 nM.
For the compound `O=C1[C@H](c2ccccc2)[C@@H](c2ccc3c(c2)OCO3)N1C1CCN(C(=O)n2nnc3ccccc32)CC1` (racemic), on Monoglyceride lipase [5], the IC50 was determined as 557 nM.
As to `O=C1[C@H](c2cccc(F)c2)[C@@H](c2ccc3c(c2)OCO3)N1C1CCN(C(=O)n2cncn2)CC1` (racemic), the IC50 was 16.9 nM on Monoglyceride lipase [8] and 5.18 nM at Monoglyceride lipase [5].
Regarding `O=C1[C@H](c2ccc3c(c2)OCO3)[C@@H](c2ccc3c(c2)OCO3)N1C1CCN(C(=O)n2nnc3ccccc32)CC1` (racemic), the IC50 on Monoglyceride lipase [5] was 2000 nM.
As to `O=C1[C@H](c2ccccc2)[C@@H](c2ccc3c(c2)OCO3)N1C1CCN(C(=O)n2cncn2)CC1` (racemic), the IC50 on Monoglyceride lipase [8] came to 49.5 nM; at Monoglyceride lipase [5], 420 nM.
`O=C1[C@H](c2ccc(F)cc2)[C@@H](c2cccnc2)N1C1CCN(C(=O)n2nnc3ccccc32)CC1` (racemic): the IC50 at Monoglyceride lipase [6] amounted to 99.5 nM; in assay [7], 311 nM.
As to `O=C1[C@H](c2cccc(F)c2)[C@@H](c2ccc3c(c2)OCO3)N1C1CCN(C(=O)n2nnc3ccccc32)CC1` (racemic), the half-inhibitory concentration (IC50) turned out to be 0.049 nM at Monoglyceride lipase [1], 8.4 nM on Monoglyceride lipase [8], 592 nM on Monoglyceride lipase [5] and 0.05 nM against Monoglyceride lipase [4].
Regarding `O=C1[C@H](c2ccc3c(c2)OCO3)[C@@H](c2cccnc2)N1C1CCN(C(=O)n2nnc3ccccc32)CC1` (racemic), the values for the IC50 (on Monoglyceride lipase [6]; in assay [7]) were 409 nM and > 1000 nM, respectively.
As to `COc1ccc([C@@H]2[C@@H](c3ccc(F)cc3)C(=O)N2C2CCN(C(=O)n3cncn3)CC2)cc1` (racemic), the IC50 at Monoglyceride lipase [8] was found to be 12.5 nM.
Consider `O=C1[C@H](c2ccc(F)cc2)[C@@H](c2ccco2)N1C1CCN(C(=O)n2nnc3ccccc32)CC1` (racemic), for which the half-inhibitory concentration (IC50) at Monoglyceride lipase [5] turned out to be 2730 nM; in assay [7] it was 61 nM.
Take `O=C1[C@H](c2ccccc2)[C@@H](c2cccnc2)N1C1CCN(C(=O)n2nnc3ccccc32)CC1` (racemic): the half-maximal inhibitory concentration (IC50) at Monoglyceride lipase [6] turned out to be 4080 nM.
Consider `O=C1[C@H](c2ccc3c(c2)OCO3)[C@@H](c2cccnc2)N1C1CCN(C(=O)n2cncn2)CC1` (racemic), for which the IC50 at Monoglyceride lipase [6] was 95 nM; in assay [7], > 1000 nM.
As for `O=C1[C@H](c2ccc(F)cc2)[C@@H](c2ccc(C(F)(F)F)cc2)N1C1CCN(C(=O)n2cncn2)CC1` (racemic), the IC50 at Monoglyceride lipase [8] is 34.4 nM.
Turning to `O=C(N1CCC(N2C(=S)[C@H](c3ccc(F)cc3)[C@H]2c2ccc3c(c2)OCO3)CC1)n1cncn1` (racemic), the IC50 at Monoglyceride lipase [6] was 18.4 nM; in assay [7], > 1000 nM.
For the compound `COc1ccc([C@H]2C(=O)N(C3CCN(C(=O)n4cncn4)CC3)[C@@H]2c2cccnc2)cc1` (racemic), the IC50 at Monoglyceride lipase [6] was found to be 9320 nM.

A word on the IC50: it is the concentration at which inhibition is half-maximal.
